In ChEMBL document CHEMBL1146509, “Periconicins, two new fusicoccane diterpenes produced by an endophytic fungus Periconia sp. with antibacterial activity” (2004):
Converted amounts (≈) assume the structure as drawn.

Tests used:
Micrococcus luteus = assay: Antibacterial activity against Micrococcus luteus IFO 12708 after 24 hrs by twofold microtiter broth dilution method; format: functional
In short: (§1)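 Two-fold serial dilutions in DMSO added to standard methods (SM) broth in 96-well plates, final 0.5% DMSO; wells inoculated from overnight culture at 10^5 CFU/mL; incubated 37 °C for 24 h; MIC taken as lowest concentration with no visible growth. Strains from ATCC or Institute for Fermentation, Osaka stock collections.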

Proteus vulgaris = assay: Antibacterial activity against Proteus vulgaris ATCC 3851 after 24 hrs by twofold microtiter broth dilution method; format: functional; in short: as §1
Salmonella typhimurium = assay: Antibacterial activity against Salmonella typhimurium ATCC 14028 after 24 hrs by twofold microtiter broth dilution method; format: functional, Salmonella enterica subsp. enterica serovar Typhimurium; in short: as §1
[1] = system: Staphylococcus epidermidis; assay: Antibacterial activity against Staphylococcus epidermidis ATCC 12228 after 24 hrs by twofold microtiter broth dilution method; format: functional; in short: as §1
Klebsiella pneumoniae = assay: Antibacterial activity against Klebsiella pneumoniae IFO 13541 after 24 hrs by twofold microtiter broth dilution method; format: functional; in short: as §1
Escherichia coli = assay: Antibacterial activity against Escherichia coli ATCC 25922 after 24 hrs by twofold microtiter broth dilution method; format: functional; in short: as §1
Staphylococcus aureus = assay: Antibacterial activity against Staphylococcus aureus ATCC 6538p after 24 hrs by twofold microtiter broth dilution method; format: functional; in short: as §1
Bacillus subtilis = assay: Antibacterial activity against Bacillus subtilis ATCC 6633 after 24 hrs by twofold microtiter broth dilution method; format: functional; in short: as §1
[2] = Salmonella enterica, ATCC 14028, 24 h

| Molecule | MIC (Micrococcus luteus; IFO 12708, 24 h) | MIC (Proteus vulgaris; ATCC 3851, 24 h) | MIC (Salmonella typhimurium; [2]) | MIC ([1]; ATCC 12228, 24 h) | MIC (Klebsiella pneumoniae; IFO 13541, 24 h) | MIC (Escherichia coli; ATCC 25922, 24 h) | MIC (Staphylococcus aureus) | MIC (Bacillus subtilis; ATCC 6633, 24 h) | MIC (Micrococcus luteus) | MIC (Proteus vulgaris) | MIC (Salmonella typhimurium; Salmonella enterica subsp. enterica serovar Typhimurium) | MIC [1] | MIC (Klebsiella pneumoniae) | MIC (Escherichia coli) | MIC (Bacillus subtilis) |
| --- | --- | --- | --- | --- | --- | --- | --- | --- | --- | --- | --- | --- | --- | --- | --- |
| CC(CO)C1=C2C/C=C(/C=O)[C@@H]3C(=O)[C@@H](O)[C@@H](C)[C@H]3C[C@]2(C)CC1 (some centres undefined) [PERICONICIN B] | > 100 µg/mL | 50 µg/mL (≈ 150 µM) | 50 µg/mL (≈ 150 µM) | 100 µg/mL (≈ 301 µM) | 25 µg/mL (≈ 75.2 µM) | > 100 µg/mL | 50 µg/mL (≈ 150 µM) | 25 µg/mL (≈ 75.2 µM) | – | – | – | – | – | – | – |
| GENTAMICIN | – | – | – | – | – | – | 3.12 µg/mL | – | 6.25 µg/mL | 6.25 µg/mL | 3.12 µg/mL | 3.12 µg/mL | 12.5 µg/mL | 1.56 µg/mL | 3.12 µg/mL |
| CC(C)C1=C2C/C=C(/C=O)[C@@H]3C(=O)[C@@H](O)[C@@H](C)[C@H]3C[C@]2(C)CC1 [PERICONICIN A] | 25 µg/mL (≈ 79 µM) | 6.25 µg/mL (≈ 19.8 µM) | 6.25 µg/mL (≈ 19.8 µM) | 12.5 µg/mL (≈ 39.5 µM) | 3.12 µg/mL (≈ 9.86 µM) | 100 µg/mL (≈ 316 µM) | 12.5 µg/mL (≈ 39.5 µM) | 3.12 µg/mL (≈ 9.86 µM) | – | – | – | – | – | – | – |
